The values below come from ChEMBL document CHEMBL1268957, “Indapamide-like benzenesulfonamides as inhibitors of carbonic anhydrases I, II, VII, and XIII” (Bioorg Med Chem, 2010).

The target in assay [1] is T1, Carbonic anhydrase 13 (Homo sapiens, UniProt Q8N1Q1). The assay is described as follows: Binding affinity to human recombinant carbonic anhydrase 13 by thermal shift assay.
Assay [2] addresses T2, Carbonic anhydrase 2 (Homo sapiens, UniProt P00918). Put plainly: Binding affinity to human recombinant carbonic anhydrase 2 by thermal shift assay.
The target in assay [3] is T3, Carbonic anhydrase 1 (Homo sapiens, UniProt P00915). Put plainly: Binding affinity to human recombinant carbonic anhydrase 1 by thermal shift assay.
The target of assay [4] is T4, Carbonic anhydrase 7 (Homo sapiens, UniProt P43166). Put plainly: Binding affinity to human recombinant carbonic anhydrase 7 by thermal shift assay.
Assay [5] deals with T4, Carbonic anhydrase 7. Put plainly: Binding affinity to human recombinant carbonic anhydrase 7 by isothermal titration calorimetry assay. Background: ITC needs no label: the signal is the heat of the interaction.
Assay [6] concerns the target T1, Carbonic anhydrase 13. Put plainly: Binding affinity to human recombinant carbonic anhydrase 13 by isothermal titration calorimetry assay.
Assay [7] deals with T3, Carbonic anhydrase 1. The assay is described as follows: Binding affinity to human recombinant carbonic anhydrase 1 by isothermal titration calorimetry assay. Summed up: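 Isothermal titration calorimetry of ligand binding to recombinant hCA at 37 °C in phosphate buffer with 50 mM NaCl, pH 7.0, final DMSO 0.5–2%. Heats of injection integrated against molar ratio to give the dissociation constant.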

For assay [8], the target named is T2, Carbonic anhydrase 2. Put plainly: Binding affinity to human recombinant carbonic anhydrase 2 by isothermal titration calorimetry assay.

T1 sequence (Q8N1Q1 whole entry): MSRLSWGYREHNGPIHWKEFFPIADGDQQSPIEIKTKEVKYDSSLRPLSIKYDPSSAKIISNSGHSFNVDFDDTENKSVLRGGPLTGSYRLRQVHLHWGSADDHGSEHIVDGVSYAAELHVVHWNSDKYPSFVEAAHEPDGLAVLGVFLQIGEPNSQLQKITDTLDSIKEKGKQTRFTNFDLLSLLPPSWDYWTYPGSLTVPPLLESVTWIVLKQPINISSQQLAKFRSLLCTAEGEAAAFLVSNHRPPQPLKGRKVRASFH
T4 sequence (P43166 whole entry): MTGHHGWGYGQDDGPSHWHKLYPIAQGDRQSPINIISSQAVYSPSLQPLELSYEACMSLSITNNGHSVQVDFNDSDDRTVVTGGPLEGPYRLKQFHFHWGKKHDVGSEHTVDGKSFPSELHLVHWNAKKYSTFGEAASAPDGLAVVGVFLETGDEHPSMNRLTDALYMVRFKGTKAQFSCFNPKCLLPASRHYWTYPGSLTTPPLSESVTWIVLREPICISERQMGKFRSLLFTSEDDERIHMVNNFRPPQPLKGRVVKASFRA
T3 sequence (P00915 whole entry): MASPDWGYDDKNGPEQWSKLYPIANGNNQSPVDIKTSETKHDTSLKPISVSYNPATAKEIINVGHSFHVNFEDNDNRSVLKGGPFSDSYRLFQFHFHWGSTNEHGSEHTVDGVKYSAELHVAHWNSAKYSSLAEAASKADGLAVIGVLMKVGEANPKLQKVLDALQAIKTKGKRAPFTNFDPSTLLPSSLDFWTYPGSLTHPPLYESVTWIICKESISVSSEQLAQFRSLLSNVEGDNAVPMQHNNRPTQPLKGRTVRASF

Consider `NS(=O)(=O)c1cc(C(=O)Cn2c(CN3CCOCC3)nc3ccccc32)ccc1Cl`, for which the Kd (usually the free concentration of one partner at which half of the binding sites on the other are occupied at equilibrium, for simple one-to-one binding) came to 12500 nM on Carbonic anhydrase 13 [1], 4200 nM at Carbonic anhydrase 2 [2], 40000 nM on Carbonic anhydrase 1 [3] and 10000 nM at Carbonic anhydrase 7 [4].

As for `NS(=O)(=O)c1cc(C(=O)CSc2nc3c(cnc4ccccc43)[nH]2)ccc1Cl`, the Kd stood at 100 nM at Carbonic anhydrase 13 [1], 1300 nM on Carbonic anhydrase 1 [3] and 100 nM at Carbonic anhydrase 7 [4].

Consider `CC(C)Cc1nc2ccccc2n1CC(=O)c1ccc(Cl)c(S(N)(=O)=O)c1`, for which the Kd at Carbonic anhydrase 2 [2] came out at 400 nM.

`NS(=O)(=O)c1cc(C(=O)CSc2nc3cc4c(cc3[nH]2)OCCO4)ccc1Cl`: the Kd turned out to be 1100 nM at Carbonic anhydrase 7 [5]; 100 nM at Carbonic anhydrase 13 [1]; 20 nM on Carbonic anhydrase 2 [2]; 3100 nM on Carbonic anhydrase 1 [3]; 300 nM on Carbonic anhydrase 13 [6]; 2200 nM on Carbonic anhydrase 1 [7]. In addition, the Kd on Carbonic anhydrase 7 [4] was 100 nM.

As to `NS(=O)(=O)c1cc(C(=O)CSc2nc3ccccc3[nH]2)ccc1Cl`, the Kd came out at 100 nM on Carbonic anhydrase 7 [5]; 200 nM at Carbonic anhydrase 13 [1]; 100 nM on Carbonic anhydrase 2 [2]; 1000 nM on Carbonic anhydrase 1 [3]; 100 nM on Carbonic anhydrase 13 [6]; 1300 nM at Carbonic anhydrase 1 [7]. The results for the Kd on Carbonic anhydrase 7 [4] and on Carbonic anhydrase 2 [8] were 30 nM and 100 nM, respectively.

As to `NS(=O)(=O)c1cc(C(=O)Cn2c(CO)nc3ccccc32)ccc1Cl`, the Kd on Carbonic anhydrase 13 [1] turned out to be 300 nM.

As for `NS(=O)(=O)c1cc(C(=O)CSc2nc3ccc(Br)cc3[nH]2)ccc1Cl`, the Kd on Carbonic anhydrase 13 [1] was 100 nM; at Carbonic anhydrase 1 [3] it was 1300 nM; on Carbonic anhydrase 13 [6] it was 200 nM; at Carbonic anhydrase 1 [7] it was 1400 nM; on Carbonic anhydrase 7 [4], 100 nM.

For `NS(=O)(=O)c1cc(C(=O)Cn2cnc3ccccc32)ccc1Cl`, at Carbonic anhydrase 13 [1], the Kd turned out to be 700 nM.
